Laboratory results taken from ChEMBL document CHEMBL1124180, “Asymmetric synthesis and properties of the enantiomers of the antibacterial agent 7-(3-aminopyrrolidin-1-yl)-1-(2,4-difluorophenyl)-1,4-dihydro-6- fluoro-4-oxo-1,8-naphthyridine-3-carboxylic acid hydrochloride” (J Med Chem, 1988).

Legend:
[1] = tested on: Klebsiella pneumoniae; assay: In vitro activity against Klebsiella pneumoniae (ATCC 8045).; format: functional
Method in brief: (§1)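 MIC determined by agar dilution on brain-heart infusion agar under aerobic conditions.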

[2] = tested on: Mus musculus; assay: In vivo activity against Escherichia coli Juhl(100X LD50), when administered po(each compound tested at 3 doses with 10 animals); format: functional
Method in brief: (§2)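 Mice were challenged intraperitoneally with the organism. The compound was given orally as a total dose split into equal portions at 1 and 5 h post-infection. Three doses were used, with 10 animals per dose.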

[3] = tested on: Bacteroides fragilis; assay: In vitro activity against Bacteroides fragilis (UC-2); format: functional
Method in brief: (§3)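 MIC determined under anaerobic conditions on Wilkins-Chalgren agar.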

[4] = tested on: Bacteroides thetaiotaomicron; assay: In vitro activity against Bacteroides thetaiotaomicron (ATCC 29742); format: functional; method in brief: as §3
[5] = tested on: Streptococcus pyogenes; assay: In vitro activity against Streptococcus pyogenes(930 CONST).; format: functional; method in brief: as §1
[6] = tested on: Mus musculus; assay: In vivo activity against Staphylococcus aureus NCTC 10649, administered po( each compound tested at 3 doses with 10 animals); format: functional; method in brief: as §2
[7] = tested on: Clostridium perfringens; assay: In vitro activity against Clostridium perfringens (788); format: functional
Method in brief: (§4)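 MIC for anaerobic bacteria, measured on Wilkins-Chalgren agar.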

[8] = tested on: Mus musculus; assay: In vivo activity against Pseudomonas aeruginosa A5007 (100X LD50), administered po( each compound tested at 3 doses with 10 animals); format: functional; method in brief: as §2
[9] = tested on: Escherichia coli; assay: In vitro activity against Escherichia coli (H560); format: functional
Method in brief: (§5)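 MIC for aerobic bacteria, measured on brain-heart infusion agar.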

[10] = tested on: Streptococcus pyogenes; assay: In vitro activity against Streptococcus pyogenes (EES61); format: functional; method in brief: as §1
[11] = tested on: Bacteroides fragilis; assay: In vitro activity against Bacteroides fragilis (SFM2975-7); format: functional; method in brief: as §3
[12] = tested on: Bacteroides thetaiotaomicron; assay: In vitro activity against Bacteroides thetaiotaomicron (SFM2975-2); format: functional; method in brief: as §3
[13] = tested on: Streptococcus equinus; assay: In vitro activity against Streptococcus bovis (A5169).; format: functional; method in brief: as §1
[14] = Solubility in aqueous media urine, pH 7.0; format: physicochemical; conditions: read-out: S
[15] = Solubility in aqueous media urine, pH 5.7; format: physicochemical; conditions: read-out: S
[16] = tested on: Pseudomonas aeruginosa; assay: In vitro activity against Pseudomonas aeruginosa (A5007).; format: functional; method in brief: as §1
[17] = tested on: Mus musculus; assay: In vivo activity against Escherichia coli Juhl(100X LD50), when administered sc(each compound tested at 3 doses with 10 animals); format: functional
Method in brief: (§6)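 Mice were challenged intraperitoneally with the organism. The compound was given subcutaneously as a total dose split into equal portions at 1 and 5 h post-infection. Three doses were used, with 10 animals per dose.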

[18] = tested on: Parvimonas micra; assay: In vitro activity against Peptostreptococcus micros (ATCC 33270); format: functional; method in brief: as §3
[19] = tested on: Pseudomonas aeruginosa; assay: In vitro activity against Pseudomonas aeruginosa (K799/WT).; format: functional; method in brief: as §1
[20] = tested on: Mus musculus; assay: In vivo activity against Staphylococcus aureus NCTC 10649, administered sc ( each compound tested at 3 doses with 10 animals); format: functional; method in brief: as §6
[21] = tested on: Prevotella bivia; assay: In vitro activity against Bacteroides bivius(B 6140); format: functional; method in brief: as §3
[22] = Solubility in aqueous media 0.15Nacetate, pH 6.1; format: physicochemical; conditions: 0.15 N acetate, read-out: S
[23] = tested on: Finegoldia magna; assay: In vitro activity against Peptococcus magnus (ATCC 29328); format: functional; method in brief: as §3
[24] = tested on: Staphylococcus aureus; assay: In vitro activity against Staphylococcus aureus(CMX 686B); format: functional; method in brief: as §1
[25] = tested on: Staphylococcus aureus; assay: In vitro activity against Staphylococcus aureus(ATCC 6538P); format: functional; method in brief: as §1
[26] = Solubility in aqueous media Ringer''s buffer, pH 7.4; format: physicochemical
[27] = tested on: Escherichia coli; assay: In vitro activity against Escherichia coli (DC-2); format: functional; method in brief: as §5
[28] = tested on: Staphylococcus aureus; assay: In vitro activity against Staphylococcus aureus (A5177); format: functional; method in brief: as §1
[29] = tested on: Clostridium perfringens; assay: In vitro activity against Clostridium perfringens (SFBC 2026); format: functional; method in brief: as §4
[30] = Solubility in aqueous media urine, pH 6.3; format: physicochemical; conditions: read-out: S
[31] = tested on: Staphylococcus aureus; assay: In vitro activity against Staphylococcus aureus(CMX 503A); format: functional; method in brief: as §1
[32] = tested on: Clostridium perfringens; assay: In vitro activity against Clostridium perfringens (104AT13124); format: functional; method in brief: as §4
[33] = tested on: Escherichia coli; assay: In vitro activity against Escherichia coli Juhl; format: functional; method in brief: as §5
[34] = tested on: Streptococcus agalactiae; assay: In vitro activity against Streptococcus agalactiae (CMX 508).; format: functional; method in brief: as §1
[35] = tested on: Hoylesella loescheii; assay: In vitro activity against Bacteroides loescheii (ATCC 15930).; format: functional; method in brief: as §3
[36] = tested on: Veillonella parvula; assay: In vitro activity against Veillonella parvula (ATCC 10790); format: functional
Method in brief: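 Anaerobic MICs measured by agar dilution on Wilkins-Chalgren agar.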

[37] = tested on: Prevotella disiens; assay: In vitro activity against Bacteroides disiens (ATCC 29426); format: functional; method in brief: as §3

Work on `Cl.N[C@H]1CCN(c2nc3c(cc2F)c(=O)c(C(=O)O)cn3-c2ccc(F)cc2F)C1` yielded an MIC [1] of 0.01 µg/mL, an ED50 [2] of 0.8 mg/kg and an MIC [3] of 0.25 µg/mL. It also gave an MIC [4] of 0.5 µg/mL, an MIC [5] of 0.1 µg/mL and an ED50 [6] of 0.8 mg/kg. For the same molecule, the MIC [7] was 0.12 µg/mL, the ED50 [8] was 11.5 mg/kg and the MIC [9] was 0.01 µg/mL. For the same molecule, the MIC [10] was 0.1 µg/mL, the MIC [11] was 0.5 µg/mL and the MIC [12] was 1 µg/mL. For the same molecule, the MIC [13] was 0.2 µg/mL, the solubility [14] was 17.1 µg/mL and the solubility [15] was 27.5 µg/mL. For the same molecule, the MIC [16] was 0.1 µg/mL, the ED50 [17] was 0.2 mg/kg and the MIC [18] was 0.06 µg/mL. The MIC [19] was 0.1 µg/mL, the ED50 [20] was 0.4 mg/kg and the MIC [21] was 0.5 µg/mL. The solubility [22] was 4.1 µg/mL, the MIC [23] was 0.06 µg/mL and the MIC [24] was 0.05 µg/mL. The MIC [25] was 0.02 µg/mL, the solubility [26] was 13 µg/mL and the MIC [27] was 0.2 µg/mL. It also gave an MIC [28] of 0.05 µg/mL, an MIC [29] of 0.12 µg/mL and a solubility [30] of 20.7 µg/mL. For the same molecule, the MIC [31] was 0.05 µg/mL, the MIC [32] was 0.12 µg/mL and the MIC [33] was 0.02 µg/mL. It also gave an MIC [34] of 0.2 µg/mL, an MIC [35] of 1 µg/mL and an MIC [36] of 0.25 µg/mL. For the same molecule, the MIC [37] was 1 µg/mL.
